Most compounds without a hit are left out; they make up all but 2.8% or so of the library.
eIF4E 4G PPI = blocks eIF4E binding to eIF4G | TR-FRET eIF4E-eIF4GI(517-606) binding, 2 h | inhibition, % at 21.7 µM | 220,000 compounds, 0.37% hits | AID 782;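 note: 0% = full FRET control wells and 100% = background wells lacking eIF4GI fragment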
RBBP9 inhibitor = blocks human serine hydrolase RBBP9; O75884; recombinant RBBP9, FP-Rh probe fluorescence polarization; inhibition, % at 7.94 µM; 220,000 compounds, 0.2% hits; AID 1515;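 active = inhibition above the campaign mean of all tested compounds plus 3 SD, cut at about 14% in these data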;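 note: plate controls were DMSO wells with RBBP9 for no effect and wells lacking RBBP9 protein for full effect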
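Test system: recombinant human RBBP9. Quantity: 2.5 µM RBBP9 dispensing solution, before mixing. Detection: FP readout at 525/598 nm. Reagent: Serine-hydrolase probe FP-Rh, 375 nM pre-mixing. Measure: % inhibition. Control set: DMSO-treated enzyme wells and wells lacking RBBP9. Buffer or medium: Tris-NaCl-Pluronic buffer, pH 8.0. Times: preincubation 30 min plus labeling 45 min at 25 °C.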
Wee1 degr inh = inhibitors of human Wee1 degradation | P30291 | HeLa Luc-Wee1K328M stability, luciferase luminescence; 100% = proteasome inhibitor MG132 effect | reporter increase, % at 5 µM | 220,000 compounds, 1.2% hits | AID 1321;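 active = activation above the mean of all tested compounds plus 3 SD, set per screening run, cut at about 8.8% in these data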;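 note: cells exposed to compound for 20 h before luminescence read; 0% = DMSO alone and 100% = MG132 at 30 µM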
Target sequence (P30291 whole entry K328M): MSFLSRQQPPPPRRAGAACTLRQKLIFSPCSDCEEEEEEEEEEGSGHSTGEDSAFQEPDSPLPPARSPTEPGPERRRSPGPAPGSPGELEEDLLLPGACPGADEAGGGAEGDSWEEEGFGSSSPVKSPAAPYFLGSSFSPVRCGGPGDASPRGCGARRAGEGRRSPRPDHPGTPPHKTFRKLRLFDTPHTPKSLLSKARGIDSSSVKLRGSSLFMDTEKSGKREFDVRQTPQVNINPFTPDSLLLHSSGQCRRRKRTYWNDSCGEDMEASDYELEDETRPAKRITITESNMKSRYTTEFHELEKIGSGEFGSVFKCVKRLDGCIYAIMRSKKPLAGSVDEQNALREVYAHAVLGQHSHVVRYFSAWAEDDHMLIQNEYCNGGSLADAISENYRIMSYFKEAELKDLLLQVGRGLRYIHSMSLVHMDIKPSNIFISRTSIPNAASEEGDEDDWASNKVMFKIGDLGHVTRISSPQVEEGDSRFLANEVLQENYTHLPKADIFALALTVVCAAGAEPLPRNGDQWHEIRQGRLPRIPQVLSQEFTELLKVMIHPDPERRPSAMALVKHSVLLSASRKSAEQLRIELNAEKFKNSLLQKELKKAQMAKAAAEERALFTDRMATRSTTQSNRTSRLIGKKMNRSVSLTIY
p47phox inh = blocks human p47phox regulatory protein of NADPH oxidases | inhibition, % at 24.7 µM | 220,000 compounds, 0.53% hits | P14598 | p47phox/p22phox peptide binding, fluorescence polarization, 2 h;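 note: 0% = p47phox with labelled peptide and 100% = labelled peptide alone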
14-3-3 Bad inh = disrupts binding of bovine 14-3-3 zeta to phospho-Bad peptide; inhibition, % at 21.7 µM; P63103; TR-FRET 14-3-3zeta/Dy647-pBad peptide displacement, 1 h; 220,000 compounds, 0.71% hits;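 active = inhibition above about 70%, limit read from the data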;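 note: 0% = full 14-3-3 plus peptide FRET controls and 100% = background without 14-3-3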
Active calls of the source: *; . = no result given; [ ] = dose if it differs, or a comment.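 Rule for the calls, unless noted: active = inhibition above about 30% (limit read from the data); inactive = the rest.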

SMILES | eIF4E 4G PPI | RBBP9 inhibitor | Wee1 degr inh | p47phox inh | 14-3-3 Bad inh
CS(=O)(=O)N1CCN(c2nnc(-c3ccccc3)c3ccccc23)CC1 | 17 | -11 | -2 | -3 | 12
COc1ccc(-c2c(C)nn3c(N)c(C#N)cnc23)cc1OC | 38* | -8 | -2 | -8 | -5
Cc1ccc2nc(/C(C#N)=C\c3ccc(N4CCCCC4)c([N+](=O)[O-])c3)[nH]c2c1 | 12 | 6 | 3 | 10 | 87*[fluorescence artefact?]
Cn1cnnc1Sc1ccc(C(=O)NCCC23CC4CC(CC(C4)C2)C3)cc1[N+](=O)[O-] | 4 | -7 | 0 | -7 | 0
CN1OC2C(=O)N(c3ccccc3)C(=O)C2C1c1ccc(F)cc1 (stereo unspecified) | 9 | -2 | 17* | -3 | 3
Cc1nn(-c2ccccc2)c2c1C(c1ccc(Br)s1)C(C#N)=C(N)O2 (stereo unspecified) | -1 | 0 | 9.1* | -10 | -2
CCOC(=O)C1CC(c2ccc(Cl)cc2)=NNC1=O (stereo unspecified) | -4 | -6 | 0 | -4 | -14
Cc1ccc(C2C(C=Nc3c(C)n(C)n(-c4ccccc4)c3=O)=C(c3ccccc3)Oc3ccccc32)cc1 (stereo unspecified) | -2 | -11 | 3 | -10 | -9
COc1ccc(OC)c(C2CC(=O)N3CN(c4ccccc4)CSC3=C2C#N)c1 (stereo unspecified) | -3 | -7 | -3 | -9 | 6
Oc1ccc(N2CCN(C(=S)NCCc3ccccc3)CC2)cc1 | 7 | 1 | -2 | 95* | -12
O=C(O)C1CCCCC1C(=O)NCc1cn2ccccc2n1 (stereo unspecified) | -3 | -7 | -1 | 36* | 0
C=CCn1c(C)cc(-c2csc(N)n2)c1C | 7 | -2 | 1 | -7 | 66
Nc1nc(C2C(=O)CCCC2=O)cs1 | -3 | -8 | -3 | -93 | 71*
O=C(c1ccccc1)N1CCN(C(=O)c2ccc([N+](=O)[O-])cc2)CC1 | -3 | -6 | -2 | -7 | -4
CCN(CC)c1ccc(NC(=O)CCCOc2cccc(C)c2)cc1 | 34* | -6 | 4 | -6 | 7
Cc1ccc(CSc2nnc(CNc3ccc(F)cc3)o2)cc1 | 5 | 0 | 9.6* | 2 | -20
Cc1nc(NCc2ccccc2)c2cc[nH]c2n1 | -7 | 9 | -2 | -14 | -3
c1ccc(-c2nnc(CN3CCN(C(c4ccccc4)c4ccccc4)CC3)o2)cc1 | 1 | 0 | 0 | 159* | -2
CC(C)Cn1nc(NC(=O)C(C)(C)C)c2cc3ccccc3nc21 | -5 | 1 | 0 | -21 | 53
Cc1ccccc1C(=O)NC1CCN(Cc2nnnn2Cc2ccccc2)CC1 | -8 | -11 | -2 | -2 | -2
COc1ccc(/C=C/C(=O)N2CCC(c3ccccc3)C2)cc1 (stereo unspecified) | 9 | -4 | 0 | -2 | -14
CCS(=O)(=O)N1CCN(C(C)CCc2ccccc2)CC1 (stereo unspecified) | 15 | -6 | 3 | 1 | 70*
Cc1ccc(-n2c(-c3ccco3)n[nH]c2=S)cc1 | -1 | -4 | -4 | -3 | -2
CN(C)/C=C/C(=O)c1cnc(-c2ccc(Cl)cc2)s1 | 1 | -11 | 2 | -88 | -5
Cc1cc(NS(=O)(=O)c2ccc(NC(=O)Nc3ccc4c(c3)OCO4)cc2)no1 | 3 | -3 | 8.9* | -22 | 6
SMILES | eIF4E 4G PPI | RBBP9 inhibitor | Wee1 degr inh | p47phox inh | 14-3-3 Bad inh
CCc1nnc(NC(=O)CCC(=O)N2CCN(C3CCCCC3)CC2)s1 | 0 | -5 | 0 | -13 | 6
O=C(CNC1CCCCC1)Nc1cc(S(=O)(=O)N2CCOCC2)ccc1Cl | -5 | -1 | 1 | -7 | -2
Cc1ccc(Oc2c(C(N)=O)cc([N+](=O)[O-])cc2[N+](=O)[O-])cc1 | 40*[fluorescence artefact?] | 5 | -1 | -3 | 5
Oc1ccc(/C=N/Nc2nn3cnnc3c3ccccc23)cc1 | 98* | 6 | -2 | -13 | 1
CCN1CC2=C(OC(N)=C(C#N)C2c2ccccc2)/C(=C\c2ccccc2)C1 (stereo unspecified) | 2 | -9 | 0 | -11 | 8
COc1cccc(/C=N/n2nnnc2N)c1O | 2 | -6 | -3 | -3 | -1
Nc1ccc2nc(CN3CCOCC3)[nH]c2c1 | -6 | -3 | -1 | -8 | 91*
Cc1cc(NC(=O)c2cc3cccc([N+](=O)[O-])c3[nH]2)ccc1F | -7 | 3 | 17* | -36 | -1
O=C1C(=O)N(CC2CCCO2)C(c2ccccc2[N+](=O)[O-])/C1=C(/O)c1ccccc1 (stereo unspecified) | -5 | 0 | -1 | -3 | -6
COc1cc(OC)cc(C(=O)Nc2ccc(NC(=O)c3ccco3)c(Cl)c2)c1 | 8 | -8 | 9.7* | 2 | 64
CC(=O)c1ccc(NC(=O)CN(C)CC(=O)Nc2cccc(F)c2)cc1 | 1 | -1 | 2 | 4 | 90*
Cc1c(C(=O)NCCc2ccccc2)oc2ccc(S(=O)(=O)N3CCC4(CC3)OCCO4)cc12 | 4 | -7 | 9.5* | -4 | -3
O=c1oc2ccccc2cc1-c1nc(-c2cccs2)cs1 | -5 | -2 | 2 | 52* | -6
CC1(C)CC(NC(=O)c2sc3cc(Cl)ccc3c2Cl)CC(C)(C)N1 | -1 | -6 | 5 | 21 | -2
CC(=O)N(O)CCCCCNC(=O)CCC(=O)N(O)CCCCCNC(=O)CCC(=O)N(O)CCCCCN | 3 | 4 | -3 | -1 | 71*[fluorescence artefact?]
Cc1cc(CN(C)Cc2cn(C)nc2-c2ccc(Oc3ccccc3)cc2)on1 | -3 | -4 | -1 | 0 | -12
Cc1sc(NC(=O)COc2ccccc2)c(C#N)c1-c1ccccc1 | 5 | 4 | 9.6* | -12 | 8
COc1cc2cc(C)c(SCC(=O)N3CCN(C(=O)c4ccco4)CC3)nc2cc1OC | 3 | -4 | 6 | -18 | 4
O=C(CSc1ccc(F)cc1)Nc1ccc(C2SCCS2)cc1 | 1 | 4 | 9.5* | -5 | 15
Cc1ccc(/C=N/NC(=O)c2cccc(S(=O)(=O)N3CCOCC3)c2)o1 | 0 | -8 | 4 | 3 | -20
Cc1ccc(CNC(=O)COC(=O)CCCOc2ccc(Cl)cc2Cl)cc1 | 13 | -4 | 1 | 72* | -6
O=C(c1ccccc1)N(Nc1ccccc1)c1ccccc1 | 99* | 5 | -3 | -8 | 0
O=C(NC1CCN(C(=S)NCCc2ccccc2)CC1)C1CC1 | 0 | 1 | -4 | 1 | -9
COC(=O)COc1cccc2c(=O)n(CC(=O)NCc3ccc(F)cc3)ccc12 | 3 | -2 | 12* | 8 | 3
Cc1ccc(NC(=O)C2CCN(S(=O)(=O)c3cnc[nH]3)CC2)nc1 | 4 | -7 | -2 | -11 | 7
CCN(CC)C(=O)CSc1nnc([C@@H](N)C(C)C)o1 | 3 | 6 | 4 | -10 | 1
COc1ccc(/C=C2\SC(=O)N(CCC(=O)Nc3ccccc3)C2=O)cc1OC | -4 | -8 | -1 | 11 | -5
COC(=O)c1cc2c(-c3ccccc3)cc3ccccn3c-2c1C(=O)OC | -27 | -4 | 0 | 53* | -35
c1ccc(-c2nnsc2Sc2ccccn2)cc1 | -1 | 0 | 2 | -14 | -3
COc1cccc(NC(=S)NCCN2CCOCC2)c1 | 0 | -9 | 2 | -14 | -12

Screens deposited in PubChem by several laboratories.
